Source: PubChem BioAssay (several laboratories)
Rin1-Abl PPI inh: inhibitors of human Rin1-Abl protein interaction; P00519+Q13671; TR-FRET Rin1/Abl binding, biochemical; inhibition, % at 7.35 µM; 360,000 tested, 0.4% active; in the data active = inhibition above about 5%, passing the limit was not always enough
Rpn11 block: inhibitors of human proteasome Rpn11; AID 588493; inhibition, % at 20 µM; human 26S proteasome, Ub4-pepOG fluorescence polarization; 20S core pre-blocked with epoxomicin; 360,000 tested, 0.59% active;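 active = inhibition at 20 µM, scaled to each plate's controls, above about 33%, limit read from the data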
NadD block: blocks S. aureus nicotinate mononucleotide adenylyltransferase. purified NadD enzyme, colorimetric absorbance read-out. inhibition, % at 20 µM. 360,000 tested, 0.78% active; in the data active = inhibition above about 26%
ABHD5-PLIN5 inh: ABHD5-PLIN5 protein interaction inhibition | inhibition, % at 4 µM | Split G. princeps luciferase complementation, luminescence, 4 h | Q00G26+Q8WTS1 | 360,000 tested, 0.78% active;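 active = inhibition above the mean inhibition across every tested compound plus 3 SD, cut at about 22% in these data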;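 also: 0% = DMSO only wells and the 100% control is not disclosed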
Target sequence (Q00G26 whole entry, looked up): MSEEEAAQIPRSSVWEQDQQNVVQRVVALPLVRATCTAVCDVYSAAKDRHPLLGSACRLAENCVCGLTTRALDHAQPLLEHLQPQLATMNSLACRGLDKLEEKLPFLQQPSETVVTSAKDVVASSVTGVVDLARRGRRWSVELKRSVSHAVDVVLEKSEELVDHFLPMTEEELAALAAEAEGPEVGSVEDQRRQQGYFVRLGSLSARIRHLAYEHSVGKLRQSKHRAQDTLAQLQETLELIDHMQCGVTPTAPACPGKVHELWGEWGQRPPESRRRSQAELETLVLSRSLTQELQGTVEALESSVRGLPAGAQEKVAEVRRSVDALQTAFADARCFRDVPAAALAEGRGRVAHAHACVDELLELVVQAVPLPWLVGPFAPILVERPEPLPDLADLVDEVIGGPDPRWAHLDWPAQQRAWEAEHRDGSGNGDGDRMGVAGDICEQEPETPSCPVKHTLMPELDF
Target sequence (Q8WTS1 whole entry, looked up): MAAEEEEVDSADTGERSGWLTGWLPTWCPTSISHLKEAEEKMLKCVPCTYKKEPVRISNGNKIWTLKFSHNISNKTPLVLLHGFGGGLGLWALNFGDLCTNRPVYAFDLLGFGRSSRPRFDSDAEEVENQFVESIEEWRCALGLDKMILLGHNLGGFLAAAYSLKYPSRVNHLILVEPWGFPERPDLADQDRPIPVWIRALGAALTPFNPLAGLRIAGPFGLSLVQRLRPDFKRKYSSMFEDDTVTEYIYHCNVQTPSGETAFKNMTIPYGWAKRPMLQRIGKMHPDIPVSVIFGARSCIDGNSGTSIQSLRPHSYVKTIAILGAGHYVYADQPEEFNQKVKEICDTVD
Xi reactivation: reactivates the inactive X chromosome in mouse fibroblasts | XiGFP mouse fibroblasts, % GFP-positive cells imaging, 3 d; cells co-treated with 5-aza-dC sensitizer; scaled so ellipticine positive control = 100% | activation, % at 7.58 µM | 360,000 tested, 0.055% active;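 active = mean normalized replicate activation at least 10% and every replicate at or above 10%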;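 also: 0% = median of on-plate neutral control wells and 100% = ellipticine 6 µM median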
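material = 68-5-11 XiGFP fibroblast line | medium = DMEM plus 5-aza-dC sensitizer | schedule = 3 days compound exposure | benchmarks = positive control ellipticine, 6 µM final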
Rpn11 confirm: Rpn11 inhibition confirmation, single concentration. inhibition, % at 20 µM. 1,900 tested, 29% active. purified human 26S proteasome, Ub4-pepOG fluorescence polarization; proteasome pretreated with epoxomicin. shares compounds with Rpn11 block
MMP-2 counter: MMP-2 (human) inhibition counter-screen. shares compounds with Rpn11 block. recombinant MMP-2, FRET peptide cleavage fluorescence. inhibition, % at 20 µM. 1,900 tested, 4% active. AID 602330;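 also: human MMP-2 activated beforehand with APMA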
Thrombin inh: counter-screen for RPN11 inhibitors: inhibition of bovine thrombin | shares compounds with Rpn11 block | bovine thrombin cleavage of Ub4-pepOG, fluorescence polarization | inhibition, % at 20 µM | 1,900 tested, 13% active | AID 602333;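 active = mean inhibition at least 40% at 20 µM, or signal 3 deviations below plate average, so some actives read negative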;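 also: plate controls were thrombin with DMSO for no effect and buffer wells lacking thrombin for full effect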
* = called active by the depositor; . = no result given; + = active, no number. Only some compounds are listed: those with a hit (about 1.9% of all), similar ones and a draw of the others. Rule as the data show it, unless noted: active = inhibition above about 40%; inactive = the rest.

SMILES	Rin1-Abl PPI inh	Rpn11 block	NadD block	ABHD5-PLIN5 inh	Xi reactivation	Rpn11 confirm	MMP-2 counter	Thrombin inh
O=C(Nc1ccc2c(c1)nc1n2CCOC1)C1CCCCC1	2.2	+	1.3	4.3	.	-0.2	-21.5	-8.9
C[C@@H]1CN([C@H](C)CO)C(=O)Cc2cc(NC(=O)Cc3cn(C)c4ccccc34)ccc2O[C@@H]1CN(C)S(=O)(=O)c1cn(C)cn1	.	.	.	.	-0.8	.	.	.
N#Cc1c(NC(=O)c2ccc(Br)o2)n(-c2ccccc2)c2nc3ccccc3nc12	7.7*	58.3*	8.0	-11.7	3.8	5.8	-33.2	-13.6
O=C([C@@H]1[C@@H](CO)[C@@H]2Cn3c(ccc(-c4cccnc4)c3=O)[C@H]1N2CC1CC1)N1CCCCC1	.	.	.	.	0.6	.	.	.
O=C(NC1CCCCC1)NC1CC2CCCC(C1)N2C1CCCC1 (stereo not drawn)	-0.4	72.6*	0.1	-8.8	.	-3.3	-26.7	-8.5
COc1ccc(NC(=O)CCn2c(=S)[nH]c3ccccc3c2=O)cc1Cl	-2.7	129.4*	7.3	-7.5	-0.1	63.1*	34.3	-11.5
C[C@@H]1CCCCO[C@@H](CN(C)C(=O)Nc2ccc(C(F)(F)F)cc2)[C@H](C)CN([C@H](C)CO)C(=O)c2cc(NS(=O)(=O)c3cccs3)ccc2O1	.	.	.	.	0.0	.	.	.
C#CCOCCOCCOCCNc1nc(N2CCN(C(=O)Cn3cc(CCO)nn3)CC2)nc(N2CCN(C(=O)[C@H]([C@@H](C)O)n3cc(CCCCN)nn3)CC2)n1	-0.6	0.6	-5.5	-5.4	0.3	.	.	.
Cc1nnc(SCc2nc3sc4c(c3c(=O)[nH]2)CCCC4)[nH]c1=O	-2.7	61.4*	8.1	-3.7	0.0	21.3	-6.2	83.9*
Cc1ccc2[nH]c(=O)c(CN(Cc3ccc4c(c3)OCO4)Cc3nnnn3Cc3ccco3)cc2c1	-2.6	4.3	15.6	20.3	.	.	.	.
O=C(Nc1ccc2c(c1)OCCO2)C(C1CC1)n1c(=O)c(-c2ccco2)nc2ccccc21 (stereo not drawn)	.	.	.	2.3	-0.1	.	.	.
O=c1cc(N2CCc3ccccc3C2)[nH]c(=O)n1Cc1ccc(F)cc1	1.3	55.8*	1.0	-11.8	.	-2.3	-25.8	-12.9
COc1cc(/C=C2\SC(=S)N(NC(=O)c3ccccc3OC)C2=O)ccc1O	-1.8	75.4*	12.7	-13.0	0.0	19.5	12.0	-0.7
O=C(c1ccc(Cl)cc1)c1cn[nH]c1-c1ccccc1O	3.6	+	0.0	2.4	.	-3.0	-0.1	4.7
O=C(C[C@@H]1CC[C@H](NC(=O)c2ccccc2)[C@@H](CO)O1)Nc1ccc(-c2ccccc2)cc1	.	.	.	.	-0.3	.	.	.
COc1cc(/C=C2/SC(=S)N(CC(=O)Nc3nc4ccccc4s3)C2=O)cc(OC)c1OC	1.6	50.8*	35.0*	-17.6	.	51.6*	16.2	28.1
CCOC1=C/C(=C/c2c(N)n3nc(CC(=O)N4CCCC4)sc3nc2=O)C=CC1=O	-0.8	71.2*	3.5	1.2	0.0	34.8	22.6	38.4
CCOC(=O)C1=C(C)N=c2s/c(=C/c3ccc(OCC(=O)O)c(OC)c3)c(=O)n2C1c1ccc(Cl)cc1 (stereo not drawn)	1.1	52.9*	11.9	4.5	0.2	92.7*	-10.2	-7.2
COc1cc(/C=C2/SC(=Nc3ccc(O)cc3)NC2=O)ccc1O	-4.2	76.0*	-6.8	-0.4	0.4	69.9*	-8.9	63.9*
O=c1[nH]c(-c2ccc3c(c2)OCO3)nc2c1sc(=S)n2-c1ccccc1	-0.3	63.0*	-0.5	2.0	0.0	38.1	-15.1	22.6
CN(C)CCNC(=O)c1c(NC(=O)c2ccccc2)sc2c1CCCC2	-4.1	-4.1	-11.5	7.8	0.0	.	.	.
CCOC(=O)/C=c1\s/c(=C\c2ccc(C)cc2)c(=O)n1CC(=O)NCc1ccco1	-1.6	5.9	-0.4	5.2	0.1	.	.	.
C=CCOC(=O)c1cc(-c2ccc(/C=C3\C(=O)NC(=O)C(C#N)=C3C)o2)ccc1Cl	-2.2	58.1*	69.1*	-19.9	.	37.2	13.6	30.6
CCOc1ccc(NC(=O)/C=C/c2ccc(OC)cc2)c([N+](=O)[O-])c1	4.1	48.1*	5.3	-0.1	0.0	-16.4	-26.4	-20.4
